Assay results as given in the M2OR odorant receptor database.

Key:
Conditions in all cases: stereoisomer not certain
UniProt A2ATE5 = biological target: T1, UniProt A2ATE5
T1 sequence (whole entry): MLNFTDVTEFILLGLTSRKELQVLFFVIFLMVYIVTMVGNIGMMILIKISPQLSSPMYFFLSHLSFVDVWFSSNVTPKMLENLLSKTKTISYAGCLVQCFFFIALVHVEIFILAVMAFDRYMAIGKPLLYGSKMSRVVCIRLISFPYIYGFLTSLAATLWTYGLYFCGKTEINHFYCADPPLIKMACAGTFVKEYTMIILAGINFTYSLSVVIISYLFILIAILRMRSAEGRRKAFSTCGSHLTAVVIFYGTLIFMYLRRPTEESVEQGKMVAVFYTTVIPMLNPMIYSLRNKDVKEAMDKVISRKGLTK
How it was run: (§1)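 Transient luciferase assays in mammalian cell lines were common, though methods varied by source. The values come from published papers and their supplementary material, with extra details from the original authors when needed. Responsive refers to a measured signal the original authors judged statistically different from baseline, and non-responsive (inactive) to the remainder.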

UniProt A2AVB0 = biological target: T2, UniProt A2AVB0
T2 sequence (whole entry): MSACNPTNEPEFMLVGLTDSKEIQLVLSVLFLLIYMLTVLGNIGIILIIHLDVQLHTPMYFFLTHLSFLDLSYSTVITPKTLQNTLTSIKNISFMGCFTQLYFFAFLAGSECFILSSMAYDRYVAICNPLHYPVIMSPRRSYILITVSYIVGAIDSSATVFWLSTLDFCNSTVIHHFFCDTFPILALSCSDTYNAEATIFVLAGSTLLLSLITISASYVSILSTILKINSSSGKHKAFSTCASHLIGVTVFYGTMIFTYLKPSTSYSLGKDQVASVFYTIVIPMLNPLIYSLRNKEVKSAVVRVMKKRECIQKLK
How it was run: as §1

UniProt E9PVX1 = biological target: T3, UniProt E9PVX1
T3 sequence (whole entry): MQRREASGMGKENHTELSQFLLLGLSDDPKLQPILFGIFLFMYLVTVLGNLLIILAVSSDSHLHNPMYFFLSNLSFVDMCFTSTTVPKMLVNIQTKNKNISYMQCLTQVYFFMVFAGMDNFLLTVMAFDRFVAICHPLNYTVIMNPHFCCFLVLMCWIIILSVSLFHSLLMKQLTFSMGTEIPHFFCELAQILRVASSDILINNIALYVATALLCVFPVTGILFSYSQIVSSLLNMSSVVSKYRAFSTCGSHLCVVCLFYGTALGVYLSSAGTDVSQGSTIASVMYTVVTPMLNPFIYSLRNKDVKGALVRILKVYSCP
How it was run: as §1

UniProt E9PZ66 = biological target: T4, UniProt E9PZ66
T4 sequence (whole entry): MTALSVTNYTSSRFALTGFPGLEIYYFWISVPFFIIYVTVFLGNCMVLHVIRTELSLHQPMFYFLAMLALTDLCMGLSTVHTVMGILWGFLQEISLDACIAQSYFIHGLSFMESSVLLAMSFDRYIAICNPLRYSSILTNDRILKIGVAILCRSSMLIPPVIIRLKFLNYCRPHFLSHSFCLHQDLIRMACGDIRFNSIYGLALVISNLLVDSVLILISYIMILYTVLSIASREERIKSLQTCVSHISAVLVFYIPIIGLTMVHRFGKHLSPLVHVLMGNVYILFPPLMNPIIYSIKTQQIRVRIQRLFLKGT
How it was run: as §1

UniProt E9Q4X7 = biological target: T5, UniProt E9Q4X7
T5 sequence (whole entry): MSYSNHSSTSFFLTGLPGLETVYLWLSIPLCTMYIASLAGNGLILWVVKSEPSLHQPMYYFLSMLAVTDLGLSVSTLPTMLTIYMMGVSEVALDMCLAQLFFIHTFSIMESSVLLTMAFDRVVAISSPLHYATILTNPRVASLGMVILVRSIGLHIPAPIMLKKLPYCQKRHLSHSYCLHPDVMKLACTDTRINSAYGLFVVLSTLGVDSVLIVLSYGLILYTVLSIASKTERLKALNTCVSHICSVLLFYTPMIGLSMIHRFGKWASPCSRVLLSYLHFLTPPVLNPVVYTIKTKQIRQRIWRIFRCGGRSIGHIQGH
How it was run: as §1

UniProt E9Q546 = biological target: T6, UniProt E9Q546
T6 sequence (whole entry): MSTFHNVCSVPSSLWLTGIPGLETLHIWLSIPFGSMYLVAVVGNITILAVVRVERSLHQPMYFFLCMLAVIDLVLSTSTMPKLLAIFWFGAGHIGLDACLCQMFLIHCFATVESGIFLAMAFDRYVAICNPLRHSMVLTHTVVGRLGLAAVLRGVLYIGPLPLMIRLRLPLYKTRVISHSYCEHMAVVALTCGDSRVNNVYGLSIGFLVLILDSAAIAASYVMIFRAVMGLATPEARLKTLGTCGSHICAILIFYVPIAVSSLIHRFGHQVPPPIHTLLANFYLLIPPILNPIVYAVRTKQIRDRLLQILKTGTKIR
How it was run: as §1

UniProt E9Q6Z7 = biological target: T7, UniProt E9Q6Z7
T7 sequence (whole entry): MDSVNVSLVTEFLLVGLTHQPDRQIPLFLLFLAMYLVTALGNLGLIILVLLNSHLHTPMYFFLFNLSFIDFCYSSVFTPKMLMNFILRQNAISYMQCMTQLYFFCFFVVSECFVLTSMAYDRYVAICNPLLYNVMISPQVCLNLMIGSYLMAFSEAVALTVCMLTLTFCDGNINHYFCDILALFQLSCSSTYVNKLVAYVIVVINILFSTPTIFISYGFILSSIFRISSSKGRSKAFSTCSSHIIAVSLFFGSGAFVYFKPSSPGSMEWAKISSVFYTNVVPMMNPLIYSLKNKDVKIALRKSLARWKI
How it was run: as §1

UniProt A2AVB5 = biological target: T8, UniProt A2AVB5
T8 sequence (whole entry): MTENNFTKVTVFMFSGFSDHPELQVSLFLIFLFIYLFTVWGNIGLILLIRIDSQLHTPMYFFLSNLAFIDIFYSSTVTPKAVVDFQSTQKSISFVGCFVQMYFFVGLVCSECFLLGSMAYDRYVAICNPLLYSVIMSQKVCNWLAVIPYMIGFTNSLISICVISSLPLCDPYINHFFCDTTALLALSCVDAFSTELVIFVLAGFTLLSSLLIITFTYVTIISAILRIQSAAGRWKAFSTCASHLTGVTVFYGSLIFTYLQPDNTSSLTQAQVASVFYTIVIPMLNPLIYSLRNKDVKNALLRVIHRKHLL
How it was run: as §1

UniProt B2RVX8 = biological target: T9, UniProt B2RVX8
T9 sequence (whole entry): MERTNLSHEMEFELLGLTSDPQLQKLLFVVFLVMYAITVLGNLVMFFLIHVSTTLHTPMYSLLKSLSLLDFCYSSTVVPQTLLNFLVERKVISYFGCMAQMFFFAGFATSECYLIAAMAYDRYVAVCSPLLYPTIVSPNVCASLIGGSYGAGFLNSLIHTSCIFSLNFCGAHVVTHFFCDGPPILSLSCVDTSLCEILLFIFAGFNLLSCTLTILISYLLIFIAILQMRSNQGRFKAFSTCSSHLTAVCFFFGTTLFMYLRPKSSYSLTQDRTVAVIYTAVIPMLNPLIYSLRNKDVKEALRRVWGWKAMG
How it was run: as §1

UniProt E9PX47 = biological target: T10, UniProt E9PX47
T10 sequence (whole entry): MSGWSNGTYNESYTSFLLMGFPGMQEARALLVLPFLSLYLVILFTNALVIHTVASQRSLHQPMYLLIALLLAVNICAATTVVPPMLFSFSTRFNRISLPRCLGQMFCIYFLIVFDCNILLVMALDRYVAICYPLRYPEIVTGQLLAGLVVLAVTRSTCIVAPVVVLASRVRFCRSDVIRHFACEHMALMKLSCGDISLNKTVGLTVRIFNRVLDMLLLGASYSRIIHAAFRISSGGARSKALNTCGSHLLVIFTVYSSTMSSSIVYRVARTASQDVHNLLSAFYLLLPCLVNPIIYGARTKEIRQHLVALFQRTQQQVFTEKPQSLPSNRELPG
How it was run: as §1

UniProt E9PXN3 = biological target: T11, UniProt E9PXN3
T11 sequence (whole entry): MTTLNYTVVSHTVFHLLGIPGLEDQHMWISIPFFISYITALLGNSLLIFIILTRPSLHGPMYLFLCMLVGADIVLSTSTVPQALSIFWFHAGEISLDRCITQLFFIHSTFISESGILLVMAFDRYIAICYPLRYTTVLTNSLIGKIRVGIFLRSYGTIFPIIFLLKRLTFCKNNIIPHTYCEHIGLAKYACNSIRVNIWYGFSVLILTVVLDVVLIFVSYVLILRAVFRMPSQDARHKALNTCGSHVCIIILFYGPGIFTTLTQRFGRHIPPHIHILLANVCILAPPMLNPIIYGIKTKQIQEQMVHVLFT
How it was run: as §1

UniProt K7N609 = biological target: T12, UniProt K7N609
T12 sequence (whole entry): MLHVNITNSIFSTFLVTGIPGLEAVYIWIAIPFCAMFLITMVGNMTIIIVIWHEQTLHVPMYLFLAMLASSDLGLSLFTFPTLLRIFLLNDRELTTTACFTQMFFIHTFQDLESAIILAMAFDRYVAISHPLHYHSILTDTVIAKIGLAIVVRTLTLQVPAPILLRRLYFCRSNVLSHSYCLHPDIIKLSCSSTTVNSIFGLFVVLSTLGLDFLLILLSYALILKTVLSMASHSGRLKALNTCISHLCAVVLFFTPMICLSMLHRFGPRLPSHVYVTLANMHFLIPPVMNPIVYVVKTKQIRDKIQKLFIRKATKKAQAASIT
How it was run: as §1

Measured: odorant receptor agonist call;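 further: active if original authors judged signal statistically different from baseline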

CCCCCCCCCC=CC=O
inactive: UniProt A2ATE5 | UniProt A2AVB0 | UniProt E9PVX1 | UniProt E9PZ66 | UniProt E9Q4X7 | UniProt E9Q546 | UniProt E9Q6Z7

O=C(O)C1CCC1
inactive: UniProt A2ATE5 | UniProt A2AVB0 | UniProt E9PVX1 | UniProt E9PZ66 | UniProt E9Q4X7 | UniProt E9Q546 | UniProt E9Q6Z7

Cc1ccccc1OC(=O)C(C)C
inactive: UniProt A2ATE5 | UniProt A2AVB0 | UniProt E9PVX1 | UniProt E9PZ66 | UniProt E9Q4X7 | UniProt E9Q546 | UniProt E9Q6Z7

C=C(CC)CCCC(C)(C)O
inactive: UniProt A2ATE5 | UniProt A2AVB0 | UniProt E9PVX1 | UniProt E9PZ66 | UniProt E9Q4X7 | UniProt E9Q546 | UniProt E9Q6Z7

CCCCCC(=Cc1ccccc1)C(OC)OC
inactive: UniProt A2ATE5 | UniProt A2AVB0 | UniProt E9PVX1 | UniProt E9PZ66 | UniProt E9Q4X7 | UniProt E9Q546 | UniProt E9Q6Z7

CCCCCCCOC(=O)C(C)C
inactive: UniProt A2ATE5 | UniProt A2AVB0 | UniProt E9PVX1 | UniProt E9PZ66 | UniProt E9Q4X7 | UniProt E9Q546 | UniProt E9Q6Z7

O=C([O-])CCCCCCC(=O)[O-].[H+].[H+]
inactive: UniProt A2ATE5 | UniProt A2AVB0 | UniProt E9PVX1 | UniProt E9PZ66 | UniProt E9Q4X7 | UniProt E9Q546 | UniProt E9Q6Z7

Cc1c(C)c(C)c(C=O)c(C)c1C
inactive: UniProt A2ATE5 | UniProt A2AVB0 | UniProt E9PVX1 | UniProt E9PZ66 | UniProt E9Q4X7 | UniProt E9Q546 | UniProt E9Q6Z7

OCC=Cc1ccccc1
inactive: UniProt A2ATE5 | UniProt A2AVB0 | UniProt E9PVX1 | UniProt E9PZ66 | UniProt E9Q4X7 | UniProt E9Q546 | UniProt E9Q6Z7

CCCO
inactive: UniProt A2ATE5 | UniProt A2AVB0 | UniProt E9PVX1 | UniProt E9PZ66 | UniProt E9Q4X7 | UniProt E9Q546 | UniProt E9Q6Z7

CC(C)CCN
inactive: UniProt A2ATE5 | UniProt A2AVB0 | UniProt E9PVX1 | UniProt E9PZ66 | UniProt E9Q4X7 | UniProt E9Q546 | UniProt E9Q6Z7

C=C(C)C1CCC(C)C(O)C1 (stereo unspecified)
inactive: UniProt A2ATE5 | UniProt A2AVB0 | UniProt E9PVX1 | UniProt E9PZ66 | UniProt E9Q4X7 | UniProt E9Q546 | UniProt E9Q6Z7

CSSCc1ccco1
inactive: UniProt A2ATE5 | UniProt A2AVB0 | UniProt E9PVX1 | UniProt E9PZ66 | UniProt E9Q4X7 | UniProt E9Q546 | UniProt E9Q6Z7

CC(=O)C1(C)CC2=C(CCCC2(C)C)CC1C (stereo unspecified)
inactive: UniProt A2ATE5 | UniProt A2AVB0 | UniProt E9PVX1 | UniProt E9PZ66 | UniProt E9Q4X7 | UniProt E9Q546 | UniProt E9Q6Z7

CC(=O)C=CC1=C(C)CCCC1(C)C
inactive: UniProt A2ATE5 | UniProt A2AVB0 | UniProt E9PVX1 | UniProt E9PZ66 | UniProt E9Q4X7 | UniProt E9Q546 | UniProt E9Q6Z7

CCCC(C)=O
inactive: UniProt A2AVB5 | UniProt B2RVX8 | UniProt E9PX47 | UniProt E9PXN3 | UniProt E9Q546 | UniProt K7N609
